Screening data deposited in PubChem BioAssay by several laboratories.
MBD2 DNA inh = blocks human MBD2 binding to methylated DNA; Q9UBB5; TR-FRET, MBD2 binding to methylated oligonucleotide; inhibition, % at 4.4 µM; 0.31% of 370,000 active; AID 686964; in the data active = inhibition above about 13%
CASP6 VEID inh = blocks human caspase-6 cleavage activity. P55212. purified caspase-6, Z-VEID-R110 cleavage fluorescence. inhibition, % at 12.5 µM. 0.53% of 350,000 active. AID 686996;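 active = mean inhibition across replicates at least about 35%, with every replicate also reaching that limit, limit read from the data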;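 note: 0% = median of neutral control wells and 100% = no fluorescence left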
Target sequence (P55212 24-179 limits assumed): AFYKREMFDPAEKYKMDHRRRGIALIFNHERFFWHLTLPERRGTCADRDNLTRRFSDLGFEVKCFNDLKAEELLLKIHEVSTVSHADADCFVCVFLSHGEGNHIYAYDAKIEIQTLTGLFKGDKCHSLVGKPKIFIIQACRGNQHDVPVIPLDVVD
Target sequence (P55212 194-293 limits assumed): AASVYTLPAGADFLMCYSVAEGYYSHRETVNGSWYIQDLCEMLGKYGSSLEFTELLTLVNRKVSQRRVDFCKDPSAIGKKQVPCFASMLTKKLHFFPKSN
TDP2 absorb = TDP2 (human) inhibition, absorbance primary screen; O95551; recombinant TDP2, T5PNP hydrolysis, p-nitrophenol absorbance 415 nm; inhibition, % at 12.8 µM; 0.34% of 370,000 active;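 active = inhibition above the mean of all tested compounds plus 3 SD, set per campaign, cut at about 25% in these data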;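 note: 0% = DMSO with enzyme and 100% = buffer with substrate but no TDP2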
Target sequence (O95551 whole entry, looked up): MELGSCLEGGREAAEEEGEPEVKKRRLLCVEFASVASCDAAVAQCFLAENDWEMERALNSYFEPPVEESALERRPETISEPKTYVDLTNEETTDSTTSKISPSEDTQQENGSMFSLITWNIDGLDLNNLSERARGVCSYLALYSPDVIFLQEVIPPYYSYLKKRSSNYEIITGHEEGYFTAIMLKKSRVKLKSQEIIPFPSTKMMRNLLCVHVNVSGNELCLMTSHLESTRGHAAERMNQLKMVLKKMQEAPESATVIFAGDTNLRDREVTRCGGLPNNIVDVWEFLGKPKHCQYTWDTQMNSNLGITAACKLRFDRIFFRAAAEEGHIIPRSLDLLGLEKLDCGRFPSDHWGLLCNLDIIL
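System – recombinant human TDP2 · Quantity – TDP2 enzyme at 120 nM final · Doses – single concentration, 12.8 µM nominal, with 1% DMSO · Incubation – 2 h at 37 °C · Measured by – epi absorbance of p-nitrophenol freed from T5PNP by hydrolysis · Read-out – % inhibition relative to enzyme-containing and enzyme-free wells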
UHRF1 binding = blocks human UHRF1 binding to methylated DNA | Q96T88 | inhibition, % at 4.4 µM | UHRF1 binding to methylated oligo, TR-FRET | 0.75% of 370,000 active; in the data active = inhibition above about 21%;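 note: UHRF1 SRA domain binding a hemimethylated CpG hairpin DNA probe; 0% = median of test compound wells and 100% = reference inhibitor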
NSD2 inh = NSD2 (human) methyltransferase inhibition; O96028; NSD2 peptide methylation, AlphaScreen, 120 min; inhibition, % at 12.5 µM; 0.54% of 310,000 active; AID 743445; in the data active = inhibition above about 50%
LEDGF integ inh = blocks HIV-1 LEDGF/p75-dependent DNA integration. TR-FRET IN-LEDGF/p75 DNA integration, Eu/Cy5. inhibition, % at 3.7 µM. 0.64% of 370,000 active. AID 743269;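 active = inhibition above the screen-wide mean plus 3 SD, cut at about 13% in these data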;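 note: signal is the Cy5 over europium emission ratio at 671 and 618 nm; 0% = plate median of compound wells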
TDP2 inh conf = human TDP2 inhibition, confirmation; shares compounds with TDP2 absorb; inhibition, % at 12.8 µM; 22% of 1,100 active; recombinant human TDP2, absorbance read-out; AID 743263; in the data active = inhibition above about 25%;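 note: 0% = vehicle with enzyme and 100% = no enzyme buffer only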
* hit, by the source's call; ! = a repeat was not active. A selection: hits, their analogues and other compounds. The true share with any hit is near 1.8%.

Results for Oc1ccc(NCc2ccc(OCc3ccccc3)cc2)cc1 ?
MBD2 DNA inh: -9; TDP2 absorb: 34*; UHRF1 binding: 9; NSD2 inh: 0; LEDGF integ inh: 7; TDP2 inh conf: 39*

What do the screens show for `COc1ccc(NC(=S)N(CCCN2CCC(C)CC2)Cc2cccs2)cc1`?
MBD2 DNA inh: 1; CASP6 VEID inh: -4; TDP2 absorb: 3; UHRF1 binding: -2; NSD2 inh: -2; LEDGF integ inh: 1

Results for CC1CC(=O)C2=C(C1)OC(N)=C(C#N)C2c1coc2ccccc2c1=O (stereo not drawn) ?
MBD2 DNA inh: 0; TDP2 absorb: 26*; UHRF1 binding: 16; NSD2 inh: 3; LEDGF integ inh: -2; TDP2 inh conf: 9

Results for Nc1nonc1-c1nc2ccccc2n1CC(=O)Nc1ccccc1 ?
MBD2 DNA inh: -3; CASP6 VEID inh: -2; TDP2 absorb: 6; UHRF1 binding: 1; NSD2 inh: 3; LEDGF integ inh: -2

What do the screens show for `C[C@H]1CN([C@@H](C)CO)S(=O)(=O)c2ccc(C#CCN(C)C)cc2O[C@@H]1CN(C)Cc1cccnc1`?
CASP6 VEID inh: -1

How did C[C@H]1CN([C@@H](C)CO)C(=O)c2cccc(NC(=O)c3nc4ccccc4s3)c2O[C@@H]1CN(C)S(=O)(=O)c1ccc(F)cc1 do in these assays?
CASP6 VEID inh: 0

Results for C[C@H](O)C#Cc1cnc2c(c1)C(=O)N([C@@H](C)CO)C[C@H](C)[C@@H](CN(C)Cc1ccccn1)O2 ?
CASP6 VEID inh: -4

How did O=C(Nc1ccc(F)cc1)N[C@@H]1CC[C@H](CCNS(=O)(=O)c2ccccc2F)O[C@H]1CO do in these assays?
CASP6 VEID inh: -4

What do the screens show for `O=C(NN=Cc1ccc(F)cc1)c1ccccc1NS(=O)(=O)c1cccs1`?
MBD2 DNA inh: 2; CASP6 VEID inh: 0; TDP2 absorb: 6; UHRF1 binding: -1; NSD2 inh: 0; LEDGF integ inh: 1

Results for Cc1cc(O)c(C=Nc2ccc(N3CCOCC3)cc2)c(C)c1Cl ?
MBD2 DNA inh: 0; CASP6 VEID inh: -1; TDP2 absorb: 37*; UHRF1 binding: 0; NSD2 inh: -3; LEDGF integ inh: 13; TDP2 inh conf: 4

Results for C[C@H]1CN([C@@H](C)CO)C(=O)c2cccc(NS(=O)(=O)c3cn(C)cn3)c2O[C@H]1CN(C)Cc1ccncc1 ?
CASP6 VEID inh: -2

How did Cc1c(NC(=O)CN2CC(C)OC(C)C2)c(=O)n(-c2ccccc2)n1C (stereo not drawn) do in these assays?
MBD2 DNA inh: 3; CASP6 VEID inh: -73; TDP2 absorb: 29*!; UHRF1 binding: -1; NSD2 inh: -2; LEDGF integ inh: -2; TDP2 inh conf: 17

What do the screens show for `O=C(Nc1ccc(F)cc1)N[C@H]1C=C[C@H](CC(=O)N2CCOCC2)O[C@@H]1CO`?
CASP6 VEID inh: 4

How did Cc1ccc([N+](=O)[O-])cc1S(=O)(=O)NCC1COc2ccccc2O1 (stereo not drawn) do in these assays?
MBD2 DNA inh: -1; CASP6 VEID inh: 2; TDP2 absorb: 45*; UHRF1 binding: 1; NSD2 inh: 11; LEDGF integ inh: -2; TDP2 inh conf: -3

Results for Cc1cccc(CN2CCSCC2)c1 ?
MBD2 DNA inh: 1; CASP6 VEID inh: 4; TDP2 absorb: 27*; UHRF1 binding: 0; NSD2 inh: -4; LEDGF integ inh: 5; TDP2 inh conf: -2

Results for COc1ccc(NC(=O)Nc2ccc3c(c2)C(=O)N([C@@H](C)CO)C[C@@H](C)[C@H](CN(C)Cc2ccc4c(c2)OCO4)OCCCC[C@H](C)O3)cc1 ?
CASP6 VEID inh: -1

What do the screens show for `CCOC(=O)C(=O)N/N=C/c1cccc(Br)c1`?
MBD2 DNA inh: 2; CASP6 VEID inh: 3; TDP2 absorb: 25*; UHRF1 binding: -1; NSD2 inh: -2; LEDGF integ inh: 2; TDP2 inh conf: -4

What do the screens show for `COc1ccc(NC(=O)N(C)C[C@H]2Oc3ccc(NS(=O)(=O)c4ccc(OC)cc4)cc3C(=O)N([C@@H](C)CO)C[C@H]2C)cc1`?
CASP6 VEID inh: -1

Results for O=C(C[C@H]1C=C[C@H](NS(=O)(=O)c2ccc(F)cc2)[C@H](CO)O1)NCCN1CCCCC1 ?
CASP6 VEID inh: 0

What do the screens show for `CCCc1nc2c3ccccc3ccn2c1Cc1ccc(C)cc1`?
MBD2 DNA inh: 2; CASP6 VEID inh: -8; TDP2 absorb: -1; UHRF1 binding: 18; LEDGF integ inh: -2

What do the screens show for `Cc1cc(C)c(S(=O)(=O)N2CCN(C(=O)c3ccc4c(c3)OCO4)CC2)c(C)c1`?
MBD2 DNA inh: 2; CASP6 VEID inh: 4; TDP2 absorb: 29*; UHRF1 binding: -1; NSD2 inh: 21; LEDGF integ inh: 2; TDP2 inh conf: -5

How did Cc1ccc(C)n1-c1cc([N+](=O)[O-])ccc1-n1ccnc1 do in these assays?
MBD2 DNA inh: -1; CASP6 VEID inh: 2; TDP2 absorb: -16; UHRF1 binding: -1; NSD2 inh: 3; LEDGF integ inh: -1

How did Cc1cccc(NC(=S)Nc2cccc3ccccc23)c1 do in these assays?
MBD2 DNA inh: -2; CASP6 VEID inh: -1; TDP2 absorb: 25*; UHRF1 binding: -4; NSD2 inh: 1; LEDGF integ inh: 8; TDP2 inh conf: -2

How did N#Cc1c(-c2ccccc2)cc(-c2ccc(O)cc2)nc1N do in these assays?
MBD2 DNA inh: -2; CASP6 VEID inh: -1; TDP2 absorb: 29*; UHRF1 binding: -2; NSD2 inh: -8; LEDGF integ inh: 3; TDP2 inh conf: -5

Results for COc1cccc(N2CC(C(=O)Nc3nnc(SCCC4OCCO4)s3)CC2=O)c1 (stereo not drawn) ?
MBD2 DNA inh: -8; CASP6 VEID inh: 0; TDP2 absorb: 29*; UHRF1 binding: -5; LEDGF integ inh: -3; TDP2 inh conf: 2

What do the screens show for `Cc1ccc(C(=O)NCCONC(=O)c2ccc(C)cc2)cc1`?
MBD2 DNA inh: 0; CASP6 VEID inh: 2; TDP2 absorb: 25*; UHRF1 binding: 0; NSD2 inh: -2; LEDGF integ inh: -1; TDP2 inh conf: -6
